Source: ChEMBL document CHEMBL2021826, “Ester and carbamate ester derivatives of Biochanin A: synthesis and in vitro evaluation of estrogenic and antiproliferative activities” (Bioorg Med Chem, 2012)
Calls of active or inactive are those of the source. The rule behind the calls is not given here.

Legend:
[1] = tested on: MCF7; experiment: Growth stimulation of estrogen-deficient human MCF7 cells at 0.01 to 10 uM after 72 hrs by MTT assay; assay type: functional, cell-based
Outline: (§1)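 MCF-7 cells plated at 8000/well in phenol red-free MEM with 1 µg/mL insulin and 5% DCC-FBS (estrogen-free). Compounds up to 10 µM (0.01–10 µM), or DMSO vehicle at 0.1% final, added 24 h after plating. MTT conversion read 72 h later at 550 and 690 nm (reference), as % of vehicle. […] Three independent experiments in triplicate.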

[2] = species on record: Homo sapiens; experiment: Estrogenic activity at estrogen receptor in human MCF7:D5L cells co-expressing ERE assessed as induction of luciferase gene expression at 10 micoM after 16 hrs by microplate reader relative to untreated vehicle control; assay type: cell-based
Outline: (§2)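 MCF-7:D5L cells (MCF-7 stably carrying ERE-driven luciferase reporter) plated at 12,000/well in phenol red-free MEM with 1 µg/mL insulin and 5% DCC-FBS. Compounds up to 10 µM, or DMSO (0.1% final), added 72 h after plating. Luciferase read 16 h later, as % of vehicle. Three independent experiments in triplicate.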

[3] = tested on: MCF7; experiment: Growth stimulation of human MCF7:D5L cells co-expressing ERE assessed as increase in viable cell number by MTT assay; assay type: functional, cell-based
[4] = Estrogenic activity at estrogen receptor in human Ishikawa cells assessed as induction of alkaline phosphatase expression after 72 hrs by microplate reader; assay type: cell-based
Outline: (§3)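 Ishikawa cells plated at 12,000/well in phenol red-free MEM, 1 µg/mL insulin, 5% DCC-FBS. Compounds up to 10 µM, or DMSO (0.1% final), added 24 h after plating. Alkaline phosphatase activity read 72 h later on a plate reader, as % of vehicle-treated cells. […] Three independent experiments in triplicate.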

[5] = tested on: MCF7; experiment: Antiproliferative activity against estrogen-deficient human MCF7 cells at 10 uM after 72 hrs by MTT assay relative to untreated vehicle control; assay type: functional; outline: as §1
[6] = Estrogenic activity at estrogen receptor in human MCF7:D5L cells co-expressing ERE assessed as induction of luciferase gene expression after 16 hrs by microplate reader; assay type: cell-based; outline: as §2
[7] = tested on: MCF7; experiment: Stimulation of proliferation of estrogen-deficient human MCF7 cells after 72 hrs by MTT assay; conditions: MCF7, 72 h
[8] = species on record: Homo sapiens; experiment: Estrogenic activity at estrogen receptor in human MCF7:D5L cells co-expressing ERE assessed as induction of luciferase gene expression at 1 micoM after 16 hrs by microplate reader relative to untreated vehicle control; assay type: cell-based; outline: as §2
[9] = tested on: MCF7; experiment: Antiproliferative activity against estrogen-deficient human MCF7 cells at 1 uM after 72 hrs by MTT assay relative to untreated vehicle control; assay type: functional; outline: as §1
[10] = tested on: Ishikawa; experiment: Estrogenic activity at estrogen receptor in human Ishikawa cells assessed as induction of alkaline phosphatase expression at 10 uM after 72 hrs by microplate reader relative to untreated vehicle control; assay type: cell-based; outline: as §3
[11] = tested on: Ishikawa; experiment: Estrogenic activity at estrogen receptor in human Ishikawa cells assessed as induction of alkaline phosphatase expression at 1 uM after 72 hrs by microplate reader relative to untreated vehicle control; assay type: cell-based; outline: as §3
[12] = species on record: Homo sapiens; experiment: Estrogenic activity at estrogen receptor in human MCF7:D5L cells co-expressing ERE assessed as induction of luciferase gene expression at => 0.1 nM after 16 hrs by microplate reader in presence of 100 nM ER destabilizer fulvestrant; assay type: cell-based
Outline: (§4)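 Separate wells received 100 nM PPT, or 100 nM MPP with or without 100 nM DPN, added 72 h after plating. Luciferase measured 16 h later relative to vehicle. Mean ± SEM, three experiments in triplicate; t-test vs vehicle.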

[13] = tested on: Ishikawa; experiment: Estrogenic activity at estrogen receptor in human Ishikawa cells assessed as induction of alkaline phosphatase expression at => 0.1 nM after 72 hrs by microplate reader relative to untreated vehicle control in presence of 100 nM ER destabilizer fulvestrant; assay type: cell-based
Outline: (§5)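 Separate wells received 100 nM PPT, or 100 nM MPP with or without 100 nM DPN. AlkP activity read 72 h after dosing, relative to vehicle. Mean ± SEM of three experiments in triplicate; t-test vs vehicle.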

[14] = tested on: MCF7; experiment: Antiproliferative activity against estrogen-deficient human MCF7 cells after 72 hrs by MTT assay; assay type: functional, cell-based; conditions: MCF7, 72 h; outline: as §1
[15] = tested on: Ishikawa; experiment: Inhibition of estradiol-stimulated cell proliferation of human Ishikawa cells at 10 uM after 72 hrs by MTT assay; assay type: functional, cell-based
[16] = tested on: MDA-MB-231; experiment: Antiproliferative activity against ERalpha-deficient human MDA-MB-231 cells assessed as inhibition of cell proliferation at 1 uM after 72 hrs by MTT assay; assay type: functional, cell-based
Outline: (§6)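 MDA-MB-231 breast adenocarcinoma cells in phenol red-free MEM with 1 µg/mL insulin and 5% dextran-coated charcoal-treated FBS. Compound added 24 h after plating, DMSO vehicle at 0.1% final. Viable cells read 72 h later as MTT-formazan absorbance, 550 minus 690 nm reference, expressed as % of vehicle-treated cells.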

[17] = tested on: Ishikawa; experiment: Inhibition of estradiol-stimulated cell proliferation of human Ishikawa cells at 1 uM after 72 hrs by MTT assay; assay type: functional, cell-based
[18] = tested on: MDA-MB-231; experiment: Antiproliferative activity against ERalpha-deficient human MDA-MB-231 cells assessed as inhibition of cell proliferation at 10 uM after 72 hrs by MTT assay; assay type: functional; conditions: MDA-MB-231, 72 h; outline: as §6
[19] = tested on: Ishikawa; experiment: Estrogenic activity at estrogen receptor in human Ishikawa cells assessed as induction of alkaline phosphatase expression at 100 nM after 72 hrs by microplate reader; assay type: cell-based; outline: as §5
[20] = Estrogenic activity at estrogen receptor in human Ishikawa cells assessed as induction of alkaline phosphatase expression at 100 nM after 72 hrs by microplate reader relative to estradiol in presence of 100 nM ERalpha antagonist MPP; assay type: functional; outline: as §5
[21] = species on record: Homo sapiens; experiment: Estrogenic activity at estrogen receptor in human MCF7:D5L cells co-expressing ERE assessed as induction of luciferase gene expression at 100 nM after 16 hrs by microplate reader relative to untreated vehicle control; assay type: cell-based; outline: as §4
[22] = species on record: Homo sapiens; experiment: Estrogenic activity at estrogen receptor in human MCF7:D5L cells co-expressing ERE assessed as induction of luciferase gene expression at 100 nM after 16 hrs by microplate reader in presence of 100 nM ERalpha antagonist MPP; assay type: functional, cell-based; outline: as §4
[23] = tested on: Ishikawa; experiment: Growth stimulation of human Ishikawa cells at 10 uM after 72 hrs by MTT assay; assay type: functional, cell-based

| EC50 [4] | EC50 [6] | EC50 [7] | Structure (SMILES) | Activity [1] | Efficacy [2] | Activity [3] | Efficacy [5] | Efficacy [8] | Efficacy [9] | Efficacy [10] | Efficacy [11] | other results |
| --- | --- | --- | --- | --- | --- | --- | --- | --- | --- | --- | --- | --- |
| 620 nM | 220 nM | 420 nM | COc1ccc(-c2coc3cc(OC(=O)NCCBr)cc(O)c3c2=O)cc1 | Active | 1050% | inactive | 145% | 531% | 151% | 440% | 302% | – |
| 520 nM | 180 nM | 280 nM | COc1ccc(-c2coc3cc(OC(=O)CBr)cc(O)c3c2=O)cc1 | Active | 1320% | inactive | 154% | 584% | 156% | 387% | 332% | – |
| 660 nM | 140 nM | 680 nM | COc1ccc(-c2coc3cc(OC(=O)NCCCl)cc(O)c3c2=O)cc1 | Active | 1140% | inactive | 166% | 635% | 139% | 445% | 295% | – |
| 470 nM | 140 nM | 550 nM | COc1ccc(-c2coc3cc(OC(=O)CCl)cc(O)c3c2=O)cc1 | Active | 1310% | inactive | 155% | 823% | 152% | 354% | 314% | – |
| 420 nM | 300 nM | 210 nM | COc1ccc(-c2coc3cc(O)cc(O)c3c2=O)cc1 [BIOCHANIN] | Active | 733% | – | 167% | 490% | 161% | 309% | 310% | Activity [23]: Active |

The next lines start with the compound.

| Structure (SMILES) | EC50 [4] | EC50 [6] | EC50 [7] | Activity [1] | Efficacy [2] | Activity [3] | Efficacy [5] | Efficacy [8] | Efficacy [9] | Efficacy [10] | Efficacy [11] | other results |
| --- | --- | --- | --- | --- | --- | --- | --- | --- | --- | --- | --- | --- |
| C[C@]12CC[C@@H]3c4ccc(O)cc4CC[C@H]3[C@@H]1CC[C@@H]2O [ESTRADIOL] | 0.0246 nM | 0.0196 nM | – | – | 402% | – | 185% | 402% | 185% | 440% | 440% | Activity [12]: inactive; Activity [13]: inactive; EC50 [14]: 0.0064 nM |
| CCCCCCCCCCCNC(=O)Oc1cc(O)c2c(=O)c(-c3ccc(OC)cc3)coc2c1 | 1700 nM | 320 nM | – | inactive | 803% | inactive | 108% | 524% | 117% | 375% | 203% | inhibition [15]: Active; inhibition [16]: inactive; inhibition [17]: Active; inhibition at 10 µM [18]: 21% |
| CCCc1c(-c2ccc(O)cc2)nn(-c2ccc(O)cc2)c1-c1ccc(O)cc1 [PROPYLPYRAZOLETRIOL] | – | – | – | – | – | – | – | – | – | – | – | Activity [19]: Active; Activity [20]: 70%; Activity [21]: Active; Activity [22]: inactive |
